Results on 19 compounds are retold here after ChEMBL document CHEMBL1123492, “Carboxyl-modified amino acids and peptides as protease inhibitors” (J Med Chem, 1986).

The structures appear in SMILES notation. Where a SMILES comes first, the peptide text is derived from it.

One assay deals with T1, Papain (Carica papaya, UniProt P00784).
T1 sequence (P00784 whole entry): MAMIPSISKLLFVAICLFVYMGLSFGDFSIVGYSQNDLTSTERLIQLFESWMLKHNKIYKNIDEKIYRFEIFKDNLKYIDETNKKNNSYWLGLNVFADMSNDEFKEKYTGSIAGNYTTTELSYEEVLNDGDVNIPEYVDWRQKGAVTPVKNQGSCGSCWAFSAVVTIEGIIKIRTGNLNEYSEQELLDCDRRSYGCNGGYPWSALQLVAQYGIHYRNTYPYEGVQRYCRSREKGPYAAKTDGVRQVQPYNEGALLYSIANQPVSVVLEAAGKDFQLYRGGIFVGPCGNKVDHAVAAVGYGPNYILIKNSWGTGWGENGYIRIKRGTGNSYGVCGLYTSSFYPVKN
In words: Compound was tested for Inhibition of Papain. The gist of the method:
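Papain activated 45 min at 25 °C in 50 mM phosphate pH 6.2 with 1 mM EDTA and 0.25 mM cysteine, made fresh daily. N-Cbz-Gly p-nitrophenyl ester hydrolysis at 25 °C read at 340 nm (Δε 6000 M⁻¹ cm⁻¹), corrected for nonenzymic hydrolysis. Compounds in acetonitrile or DMF, final <2.5% v/v. Reversible Ki by Lineweaver–Burk; irreversible Ki and k2 by Kitz–Wilson.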

For the next assay, the target named is Chymotrypsinogen A (Bos taurus, UniProt P00766). In words: Compound was tested for Inhibition of Chymotrypsinogen. Put shortly:
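Chymotrypsin hydrolysis of glutaryl-L-Phe p-nitroanilide followed photometrically. Km of substrate and Ki of reversible inhibitors from Lineweaver–Burk double-reciprocal plots, Ki from replots of Km(app)/Vmax vs [I]; slopes and intercepts by linear regression. Test compounds added in methanol (<5% of final volume).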

Assay [1] concerns the target T2, Dipeptidyl peptidase 1 (Homo sapiens, UniProt P53634). The experiment in a line: Compound was tested for Inhibition of Dipeptidyl aminopeptidase 1. The gist of the method:
(§1)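 Cathepsin C diluted 1:200 daily in ice-cold 50 mM citrate pH 5 with 10 mM cysteamine. Gly-Phe p-nitroanilide hydrolysis at 37 °C read at 405 nm (Δε 9900 M⁻¹ cm⁻¹), started by adding substrate to prewarmed enzyme/inhibitor. Irreversible inhibition: enzyme preincubated with varied inhibitor levels, aliquots diluted into substrate over time. k_app from ln(% activity) vs time; Ki and k2 from 1/k_app vs 1/[I].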

The nature of assay [2]: Compound was tested for Inhibition of leucine aminopeptidase-C.
The nature of assay [3]: Compound was tested for Inhibition of Leucine aminopeptidase-M.
Assay [4] can be described thus: Compound was tested for Inhibition of Leucine aminopeptidase-M; NI is No inhibition at 40 mM.
For assay [5], the target named is T2, Dipeptidyl peptidase 1. In words: Compound was tested for Inhibition of dipeptidyl Dipeptidyl aminopeptidase 1. The gist of the method:
as §1

T2 sequence (P53634 25-134 limits assumed): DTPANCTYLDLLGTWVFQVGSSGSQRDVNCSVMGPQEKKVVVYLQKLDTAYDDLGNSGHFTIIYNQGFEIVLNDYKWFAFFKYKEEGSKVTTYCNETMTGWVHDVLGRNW
T2 sequence (P53634 231-394 limits assumed): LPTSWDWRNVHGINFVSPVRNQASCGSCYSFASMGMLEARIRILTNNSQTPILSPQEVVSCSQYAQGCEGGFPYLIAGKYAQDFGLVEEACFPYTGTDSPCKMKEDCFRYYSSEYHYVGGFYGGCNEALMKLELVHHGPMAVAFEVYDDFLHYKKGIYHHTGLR
T2 sequence (P53634 395-463 limits assumed): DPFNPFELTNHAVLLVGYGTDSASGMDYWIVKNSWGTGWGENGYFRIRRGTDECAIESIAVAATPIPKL

The Ki is the dissociation constant of the complex between target and ligand, obtained from inhibition or displacement. For the compound `C=CCNC(=O)C(Cc1ccccc1)NC(C)=O` (stereo not drawn), at Papain, the Ki was determined as 9.2 mM.

In the case of `CC(=O)NC(Cc1ccccc1)C(=O)NCC(=N)S` (stereo not drawn), the Ki at Papain worked out at 0.095 mM. This Ki lies about 97-fold lower than the previous one. As to `COC(=O)/C=C/C(Cc1ccccc1)NC(C)=O` (stereo not drawn), on Chymotrypsinogen A, the affinity corresponds to a Ki of 30.8 mM.

On Papain, `COC(=O)CCCNC(=O)C(Cc1ccccc1)NC(C)=O` (stereo not drawn) came in with a Ki of 19.5 mM.

On Dipeptidyl peptidase 1 [1], `N#CC(Cc1ccccc1)NC(=O)CN` (stereo not drawn) showed a Ki of 0.0027 mM. `CC(=O)NC(Cc1ccccc1)C(N)=S` (stereo not drawn) came in with a Ki at Chymotrypsinogen A of 23 mM. On the same count and under the same terms, to `CC(=O)NC(/C=C/S(C)(=O)=O)Cc1ccccc1` (stereo not drawn) belongs 29.4 mM.

The compound `CC(=O)NC(Cc1ccccc1)C(=O)NCC#N` (stereo not drawn) yielded an inhibitory constant (Ki) on Papain of 0.0011 mM.

With `COC(=O)/C=C/C(N)Cc1ccccc1` (stereo not drawn), the Ki in assay [2] amounted to 23.7 mM; in assay [3], 61 mM. With `CC(=O)NC(C#N)Cc1ccccc1` (stereo not drawn), affinity at Chymotrypsinogen A was put at a Ki of 5.3 mM.

For the compound `CS(=O)(=O)/C=C/C(Cc1ccccc1)NC(=O)CN` (stereo not drawn), the Ki on Dipeptidyl peptidase 1 [1] was 0.18 mM. On the same count and under the same terms, in the case of `COC(=O)/C=C/C(Cc1ccccc1)NC(=O)CN` (stereo not drawn) it was 0.22 mM. As for `N#CC(N)Cc1ccccc1` (stereo not drawn), the values for the Ki in assay [2] and in assay [3] were 26.4 mM and 67 mM, respectively. The corresponding values for `NC(=O)C(N)Cc1ccccc1` (stereo not drawn) are 14.1 mM and 14.8 mM. The corresponding values for `CS(=O)(=O)/C=C/C(N)Cc1ccccc1` (stereo not drawn) are 8.8 mM and 3.7 mM. With `CC(=O)NC(Cc1ccccc1)C(N)=O` (stereo not drawn), on Chymotrypsinogen A, affinity was put at a Ki of 13.9 mM. Regarding `N=C(S)C(N)Cc1ccccc1` (stereo not drawn), the inhibitory constant (Ki) entry in assay [4] is recorded as “No inhibition”. At Papain, `CC(=O)N[C@@H](Cc1ccccc1)C(=O)NCC(N)=O` (Ac-Phe-Gly-NH2) came in with a Ki of 4.7 mM.

On to `NCC(=O)N[C@@H](Cc1ccccc1)C(N)=O` (H-Gly-Phe-NH2), for which the inhibition constant (Ki) on Dipeptidyl peptidase 1 [5] worked out at 6.2 mM.
